From ChEMBL document CHEMBL1152935, “Synthesis and structure-activity relationships of radicicol derivatives and WNT-5A expression inhibitory activity” (Bioorg Med Chem, 2009)

Tests used:
[1] = Inhibition of WNT5A mRNA expression in human dermal papilla cells after 24 hrs by quantigene assay; assay type: functional, cell-based
Procedure, shortened: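 Human dermal papilla cells (gift, fifth subculture) in MEM with 12% FBS, seeded at 1 × 10⁴ cells/well, cultured overnight, then exposed 24 h to compounds or no-compound medium. WNT-5A mRNA quantified by branched-DNA QuantiGene: lysates on capture plate, WNT-5A probes 53 °C 20 h, amplifier then alkaline phosphatase probe each 46 °C 1 h, Lumi-Phos Plus 46 °C 30 min, luminescence read. IC50 reported.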

[2] = Cytotoxicity against human dermal papilla cells by Alamar blue assay; assay type: cell-based; details: read-out: TC50 (the source's name)
Procedure, shortened: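 Dermal papilla cells seeded at 5 × 10³ cells/well, grown 16 h in MEM with 12% FBS, then given medium with or without test compounds for 24 h. Medium swapped for one containing 10% Alamar Blue and cells cultured 4 h more; fluorescence read at Ex 544 nm/Em 590 nm. TC50 reported.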

[3] = Inhibition of HSP90

SMILES	IC50 ([1]; Homo sapiens, 24 h) [µM]	CC50 [2] [µM]	IC50 [1] [µM]	IC50 [3] [µM]
C[C@@H]1C[C@H]2O[C@@H]2CCCC[C@H](O)Cc2c(Cl)c(O)cc(O)c2C(=O)O1	5.89	> 100		
C[C@@H]1C[C@H]2O[C@@H]2CC/C=C/[C@@H](O)Cc2c(Cl)c(O)cc(O)c2C(=O)O1	> 100	> 100		
C[C@@H]1C[C@H]2O[C@@H]2C/C=C/C[C@@H](O)Cc2c(Cl)c(O)cc(O)c2C(=O)O1	> 50			
C[C@@H]1C[C@H]2O[C@@H]2CC/C=C/[C@H](O)Cc2c(Cl)c(O)cc(O)c2C(=O)O1	1.89	> 100		
C[C@@H]1C[C@H]2O[C@@H]2CCCC[C@@H](O)Cc2c(Cl)c(O)cc(O)c2C(=O)O1	> 100	> 100		
C[C@@H]1C[C@H]2O[C@@H]2C/C=C/C[C@H](O)Cc2c(Cl)c(O)cc(O)c2C(=O)O1	> 50			
C[C@@H]1C/C=C/CC/C=C/[C@H](O)Cc2cc(O)cc(O)c2C(=O)O1	> 50			
CC(=O)S[C@@H]1/C=C\CC(=O)Cc2c(Cl)c(O)cc(O)c2C(=O)O[C@H](C)C[C@H]2O[C@@H]21	0.5	> 100		
COc1cc(O)c2c(c1Cl)C[C@@H](O)/C=C/CC[C@H]1O[C@@H]1C[C@@H](C)OC2=O	> 100			
C[C@@H]1C[C@H]2O[C@@H]2/C=C\C=C\[C@H](O)Cc2c(Cl)c(O)cc(O)c2C(=O)O1	2.07	> 100		
C[C@@H]1C[C@@H](O)CC/C=C/CC(=O)Cc2c(Cl)c(O)cc(O)c2C(=O)O1	> 50			
C[C@@H]1C[C@@H](O)CCCCCC(=O)Cc2c(Cl)c(O)cc(O)c2C(=O)O1	> 50			
C[C@@H]1CC(O)C2C=CC(CC(=O)Cc3c(Cl)c(O)cc(O)c3C(=O)O1)O2 (stereo partly drawn)	> 50			
C[C@@H]1C[C@H]2O[C@@H]2C/C=C/CC(=O)Cc2c(Cl)c(O)cc(O)c2C(=O)O1	7.69	> 100		
CO/N=C1/C=C/C=C\[C@H]2O[C@@H]2C[C@@H](C)OC(=O)c2c(O)cc(O)c(Cl)c2C1	1.22	> 100		
C[C@@H]1C[C@H]2O[C@@H]2CC/C=C/[C@H](O)Cc2cc(O)cc(O)c2C(=O)O1	13.2	> 100		
C[C@@H]1C[C@H]2O[C@@H]2C(Sc2ccccc2)/C=C\CC(=O)Cc2c(Cl)c(O)cc(O)c2C(=O)O1 (stereo partly drawn)	0.27	> 50		
COc1cc(OC)c2c(c1Cl)C[C@@H](O)/C=C/CC[C@H]1O[C@@H]1C[C@@H](C)OC2=O	> 100			
CC(=O)Oc1cc(OC(C)=O)c2c(c1Cl)CC(OC(C)=O)/C=C/CC[C@H]1O[C@@H]1C[C@@H](C)OC2=O (stereo partly drawn)	> 100			
C[C@@H]1C[C@H]2O[C@@H]2[C@H](Sc2ccccc2)CCCC(=O)Cc2c(Cl)c(O)cc(O)c2C(=O)O1	> 50	> 50		
C[C@@H]1CCCCCCCC(=O)Cc2cc(O)cc(O)c2C(=O)O1	> 50			

SMILES	IC50 ([1]; Homo sapiens, 24 h) [µM]	CC50 [2] [µM]	IC50 [1] [µM]	IC50 [3] [µM]
C[C@@H]1C[C@@H](O)[C@@H](O)/C=C\C=C\C(=O)Cc2c(Cl)c(O)cc(O)c2C(=O)O1	> 50			
C[C@@H]1C[C@H]2O[C@@H]2\C=C/C=C/C(=N\OCc2ccccc2)Cc2c(Cl)c(O)cc(O)c2C(=O)O1	0.51	65.6		
C[C@@H]1C/C=C/CC/C=C/[C@@H](O)Cc2cc(O)cc(O)c2C(=O)O1	> 50			
CO\N=C1/C=C/C=C\[C@H]2O[C@@H]2C[C@@H](C)OC(=O)c2c(O)cc(O)c(Cl)c2C1	0.15	> 100		
C[C@@H]1C[C@H]2S[C@@H]2/C=C\C=C\C(=O)Cc2c(Cl)c(O)cc(O)c2C(=O)O1	9.13	28.2		
C[C@@H]1C[C@H]2O[C@@H]2\C=C/C=C/C(=N/OCc2ccccc2)Cc2c(Cl)c(O)cc(O)c2C(=O)O1	0.06	42.1		
C[C@@H]1C[C@@H](O)C/C=C\CCC(=O)Cc2c(Cl)c(O)cc(O)c2C(=O)O1	> 50			
C[C@@H]1C[C@H]2OC(=O)O[C@H]2/C=C\C=C\C(=O)Cc2c(Cl)c(O)cc(O)c2C(=O)O1	15.7	28.1		
CC(=O)S[C@@H]1/C=C/CC(=O)Cc2c(Cl)c(O)cc(O)c2C(=O)O[C@H](C)C[C@H]2O[C@@H]21	2.34	> 100		
C[C@@H]1C[C@@H](O)[C@H](Cl)/C=C\C=C\C(=O)Cc2c(Cl)c(O)cc(O)c2C(=O)O1			> 50	
C[C@@H]1C[C@H]2O[C@@H]2\C=C/C=C/C(=N\O)Cc2c(Cl)c(O)cc(O)c2C(=O)O1	0.26	89.5		
C[C@@H]1C[C@@H](O)C(Cl)/C=C\C=C\C(=O)Cc2c(Cl)c(O)cc(O)c2C(=O)O1 (single isomer, unassigned)		42	13.3	
COc1cc(OC)c2c(c1Cl)CC(=O)/C=C/C=C\[C@H]1O[C@@H]1C[C@@H](C)OC2=O [DIMETHYL RADICICOL]	3.76	8.4		
C[C@@H]1C[C@H]2O[C@@H]2CC/C=C/C(=O)Cc2cc(O)cc(O)c2C(=O)O1 [MONOCILLIN III]	9.43	28.9		
C[C@@H]1C[C@H]2O[C@@H]2/C=C\C=C\C(=O)Cc2cc(O)cc(O)c2C(=O)O1 [MONOCILLIN I]	1.93	2.9		
C[C@H]1C[C@H]2O[C@@H]2CC/C=C/C(=O)Cc2c(Cl)c(O)cc(O)c2C(=O)O1 [POCHONIN A]	2.64	57.3		0.09
CC(=O)Oc1cc(OC(C)=O)c2c(c1Cl)CC(=O)/C=C/C=C\[C@H]1O[C@@H]1C[C@@H](C)OC2=O [RADICICOL DIACETATE]	0.3	29.1		
C[C@@H]1C[C@H]2O[C@@H]2/C=C\C=C\C(=O)Cc2c(Cl)c(O)cc(O)c2C(=O)O1 [RADICICOL]	0.19	15.3		
C[C@@H]1C[C@H]2O[C@@H]2CCCCC(=O)Cc2cc(O)cc(O)c2C(=O)O1 [TETRAHYDROMONOCILLIN I]	15			
C[C@@H]1C[C@H]2O[C@@H]2CCCCC(=O)Cc2c(Cl)c(O)cc(O)c2C(=O)O1 [TETRAHYDRORADICICOL]	2.24	> 100		
